High-throughput results as filed in PubChem BioAssay.
Only a selection was taken, and hits are over-represented in it overall.
XBP1 UPR activ = activators of adaptive XBP1 UPR arm, primary screen, cell-based, CHO-XBP1 luciferase reporter, luminescence, uHTS | IRE1-XBP1 UPR activation; percent of tunicamycin response, DMSO as zero | activation, % at 20 µM | 0.33% of 330,000 active | AID 463104, 2010;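 active = versus positive control, 20 µM dose yields 30% or more activation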;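 also: 100% = tunicamycin at 10 µg/mL and 0% = DMSO only wells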
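Material: CHO-XBP1 cells stably carrying IRE1-XBP1-driven luciferase reporter | Medium: F12 with 10% serum | Compound dosing: 20 µM single concentration, DMSO 1% | Incubation: Overnight seeding at 37 °C, 6 h compound treatment at 37 °C | Detection: Steady-Glo luminescence read | Read-out basis: % activation of reporter signal versus tunicamycin and DMSO controls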
CHOP inh = inhibitors of CHOP promoter induction, primary screen, cell-based, unfolded protein response, luciferase reporter. CHO-K1 CHOP-promoter luciferase, tunicamycin-induced, 15-18 h. inhibition, % at 10 µM. 3.8% of 220,000 active;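 active = compounds that reduced the stress-induced luciferase reporter signal by more than about 70% of percent inhibition, limit read from the data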;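 also: 0% = tunicamycin plus vehicle and 100% = wells without tunicamycin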
TLR9-MyD88 inh = inhibitors of TLR9-MyD88 association in cells, primary screen, cell-based, CHO, BLA complementation, fluorescence; Toll-like receptor 9 (Homo sapiens) + Myeloid differentiation primary response protein …; CCF4 FRET ratio; inhibition, % at 4.98 µM; 0.21% of 340,000 active; AID 504734, 2011;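 active = inhibition above the mean over all tested compounds plus 3 SD, cut at about 21% in these data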;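 also: 0% = DMSO only wells and 100% = clavulanate BLA inhibitor control wells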
TLR4 MyD88 comp = inhibitors of TLR4-MyD88 association in cells, primary screen, cell-based, HeLa CL3-4, BLA complementation, FRET ratio | HeLa CL3-4 TLR4/MyD88 BLA complementation | inhibition, % at 8.4 µM | 0.18% of 200,000 active | Toll-like receptor 4 (Homo sapiens) + Myeloid differentiation primary response protein …; in the data active = inhibition above about 25%;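 also: 0% = vehicle and 100% = reference inhibitor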
UPR CHOP act = activators of apoptotic CHOP UPR arm, primary screen, cell-based, CHO-CHOP luciferase reporter, luminescence, uHTS; activation, % at 10 µM; UPR activation; percent of tunicamycin response over DMSO baseline; 0.34% of 330,000 active; AID 449763, 2010;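 active = at 10 µM dose, activation of 40% or more, normalized to positive control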;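 also: 100% = tunicamycin at 10 µg/mL and 0% = DMSO alone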
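Evaluation: % reporter activation, DMSO baseline versus tunicamycin full activation; System: CHO-CHOP luciferase reporter cell line; Input: 500 cells/well; Incubation: 6 h compound treatment, 37 °C; Measured by: Steady-Glo luciferase luminescence; Dosing: one dose, 10 µM in 0.5% DMSO; Buffer or medium: F12 medium, 10% FBS; Benchmarks: positive tunicamycin 10 µg/mL, negative DMSO alone.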
NOD2 RIPK2 PPI = NOD2-RIPK2 binding disruptors in cells, primary screen, fluorescence, CHO cells, BLA complementation. AID 624267, 2012. Receptor-interacting serine/threonine-protein kinase 2 (Homo sapiens), O43353. 0.38% of 360,000 active. CCF4 ratio. inhibition, % at 4.98 µM; in the data active = inhibition above about 21%;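 also: 0% = vehicle only and 100% = reference blocker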
Target sequence (O43353 whole entry, looked up): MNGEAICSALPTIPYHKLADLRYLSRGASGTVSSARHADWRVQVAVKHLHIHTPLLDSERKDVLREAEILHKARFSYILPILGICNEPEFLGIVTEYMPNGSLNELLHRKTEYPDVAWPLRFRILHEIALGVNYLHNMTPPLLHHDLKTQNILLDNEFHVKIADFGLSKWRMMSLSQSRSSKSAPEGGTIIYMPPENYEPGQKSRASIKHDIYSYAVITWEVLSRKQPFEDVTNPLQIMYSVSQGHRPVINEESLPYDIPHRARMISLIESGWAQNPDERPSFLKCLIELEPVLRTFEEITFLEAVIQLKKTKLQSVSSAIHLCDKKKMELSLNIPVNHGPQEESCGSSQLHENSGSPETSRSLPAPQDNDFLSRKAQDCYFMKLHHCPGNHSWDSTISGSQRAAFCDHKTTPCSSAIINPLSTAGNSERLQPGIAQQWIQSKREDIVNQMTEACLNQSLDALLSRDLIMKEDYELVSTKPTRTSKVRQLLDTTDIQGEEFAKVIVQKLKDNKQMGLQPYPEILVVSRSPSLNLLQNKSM
CHOP confirm = retest of CHOP induction inhibitors, confirmation, cell-based. shares compounds with CHOP inh. CHO-CHOP promoter luciferase reporter, tunicamycin-induced, luminescence. inhibition, % at 10 µM. 45% of 2,100 active;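 active = mean of three repeat readings of reporter signal inhibition above a set limit, cut at about 70% in these data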;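 also: 0% = tunicamycin plus vehicle and 100% = wells lacking tunicamycin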
The depositor's hits bear a star; nt = no result shown.

SMILES	XBP1 UPR activ	CHOP inh	TLR9-MyD88 inh	TLR4 MyD88 comp	UPR CHOP act	NOD2 RIPK2 PPI	CHOP confirm
N=C1S/C(=C\c2cn[nH]c2-c2ccc(F)cc2)C(=O)N1c1ccccc1F	-1	103*	-8	1	6	-8	43
CC(C)(C)c1ccc(OCC(=O)NNC(=S)NC(=O)c2ccco2)c(Br)c1	-1	nt	-13	nt	-1	-6	nt
O=C(CSc1nnc(-c2ccc3c(c2)OCO3)n1-c1ccccc1)c1ccccc1	-1	33	-9	0	0	2	nt
COc1cccc(/C=N\NC(=O)c2ccc(Cn3cc(Br)c([N+](=O)[O-])n3)o2)c1O	-2	97*	6	5	1	-4	-1
CN1CCN(c2ccc(-c3ccc4ccccc4n3)cc2)CC1	nt	102*	1	7	nt	-10	120*
COc1cccc(C(O)c2nc(-c3cc(F)cc(F)c3)cs2)c1 (configuration not stated)	nt	nt	nt	nt	nt	7	nt
CN(CC(=O)NC1CC(C)(C)NC(C)(C)C1)S(=O)(=O)c1ccc(Br)cc1	-4	nt	-11	nt	-1	0	nt
CCOc1ccc(C(=O)Nc2cccc(C(=O)O)c2C)cc1Cl	-4	9	1	4	-9	3	nt
CCCCc1ccc(NC(=S)Nc2ccc(Cl)c(S(=O)(=O)N(C)C)c2)cc1	nt	105*	9	-13	nt	-8	83*
Cc1cccc(OCCCn2c(=O)sc3ccccc32)c1	0	24	-4	-5	2	14	nt
NNC(=O)C1COc2cc3ccccc3cc2O1 (configuration not stated)	-4	nt	11	nt	3	4	nt
COc1ccc2[nH]c3c(=O)n(/N=C/[C@H]4C(C)C=C(C)CC4C)c(=O)[nH]c3c2c1 (some centres not stated)	1	109*	1	-38	2	1	16
COc1ccc(-c2noc(CN3CCC(Cc4ccccc4)CC3)n2)cc1	-2	60	2	3	2	-7	nt
C#CC(=O)N(c1ccc(OC)c(OC)c1)C(C(=O)NC1CCCC1)c1cccs1 (configuration not stated)	-9	109*	4	16	-9	4	122*
Cc1ccnc(NC(=O)Nc2ccc(F)cc2)c1	4	4	11	1	2	-1	nt
O=C(NCc1cccs1)c1ccc2sc(COCCO)nc2c1	nt	nt	nt	nt	nt	-9	nt
Cc1ccc(N=C2SC(C(=O)Nc3ccc(OC(F)(F)F)cc3)C(N)=C2C(=O)Nc2c(C)cc(C)cc2C)cc1 (configuration not stated)	nt	105*	-1	-4	nt	11	84*
C=CCn1c(=O)[nH]c2cc(C(=O)N3CCN(c4cc(C)ccc4C)CC3)ccc2c1=O	1	97*	-1	-11	-3	-2	63
COc1cccc(OCc2cc(C(=O)NC(C)c3cnn(C)c3C)no2)c1 (configuration not stated)	0	nt	-5	nt	5	13	nt
O=c1[nH]sc2ccccc12	nt	97*	8	nt	nt	3	-63
Cc1cc(OCCCN2CCC(C(O)(c3ccccc3)c3ccccc3)CC2)ccc1Br	nt	nt	nt	nt	nt	-4	nt
COC(=O)CCC(=O)NNC(=O)Cc1ccccc1	-1	29	5	-5	1	-3	nt
CCn1cc(CN(C)C(=O)/C=C/c2ccc([N+](=O)[O-])cc2)c(C)n1	-1	96*	-4	-12	0	3	0
COc1ccc2c(-c3cc4ccc(OCc5ccc(F)cc5)cc4oc3=O)cc(=O)oc2c1	nt	103*	5	1	nt	6	51
Cc1sc(NC(=O)Cn2c(=O)oc3ccccc32)nc1-c1ccc(Cl)cc1	-3	98*	3	-21	0	0	34
SMILES	XBP1 UPR activ	CHOP inh	TLR9-MyD88 inh	TLR4 MyD88 comp	UPR CHOP act	NOD2 RIPK2 PPI	CHOP confirm
Nc1nc(Cl)nc2c1ncn2[C@@H]1O[C@H](COP(=O)(O)OP(=O)(O)OP(=O)(O)O)[C@H](O)C1O (some centres not stated)	nt	3	nt	nt	nt	nt	nt
C(=C1/CCCC2=C1Nc1ncnn1C2c1ccccc1)/c1ccccc1 (configuration not stated)	-8	112*	nt	4	6	nt	58
O=C1c2ccccc2C(=O)c2c1oc(C(F)(F)F)c2C(=O)c1ccccc1	-6	107*	5	7	-2	-3	121*
CCCC(=O)N1CCC1(C)C(=O)Nc1ccc2nc(C)ccc2c1 (configuration not stated)	nt	nt	nt	nt	nt	-8	nt
O=C1C2C3C=CC(CO)(O3)C2C(=O)N1c1ccccc1-c1ccccc1 (configuration not stated)	-5	nt	5	2	8	81*	-27
Cc1ccc(C(=O)N/C(=C\c2ccccc2F)c2nc(=S)[nH][nH]2)cc1	-2	50	8	13	6	-3	nt
C#CCOCCOCCOCCNc1nc(N2CCN(C(=O)[C@H](CCCCN)n3cc(C(N)COC(=O)C(F)(F)F)nn3)CC2)nc(N2CCN(C(=O)[C@H](CCCCN)n3cc(C(N)CC(C)C)nn3)CC2)n1 (some centres not stated)	nt	10	nt	nt	nt	nt	nt
O=C(O)CCN1C(=O)/C(=C/c2cn(-c3ccccc3)nc2-c2cccs2)SC1=S	-2	102*	1	9	-1	-3	-4
Cc1cccc(N=Nc2c(N)n[nH]c2-c2ccc(Cl)cc2)c1	2	109*	5	23	0	10	108*
CN1C(=O)[C@H]2[C@@H](c3ccc(C(F)(F)F)cc3)N[C@]3(CCCN(Cc4cccn4C)C3=O)[C@H]2C1=O	nt	nt	-1	nt	nt	-3	nt
Cc1csc(NC(=O)CSc2nnc(NC(=O)COc3ccccc3)s2)n1	-1	101*	1	5	1	-4	1
Cc1nn(CC(=O)N2c3ccccc3NC(=O)C2(C)C)c(C)c1[N+](=O)[O-]	-2	-2	3	6	2	-2	nt
COCCn1c(=NC(=O)/C=C/c2ccccc2)sc2cc(NC(C)=O)ccc21	0	100*	3	5	3	-6	43
O=C(O)c1cccc(NS(=O)(=O)c2ccc(C3CCCCC3)cc2)c1	-2	-3	-5	-5	-2	-2	nt
